Key:
PC-3 = experiment: Antiproliferative activity against human PC-3 cells assessed as cell growth at 0.000001 M incubated for 48 hrs by SRB assay relative to control; type: functional; settings: read-out: Activity
UO-31 = experiment: Antiproliferative activity against human UO-31 cells assessed as cell growth at 0.000001 M incubated for 48 hrs by SRB assay relative to control; type: functional; settings: read-out: Activity
MDA-MB-435 = experiment: Antiproliferative activity against human MDA-MB-435 cells assessed as cell growth at 0.0000001 M incubated for 48 hrs by SRB assay relative to control; type: functional; settings: dose 100 nM, read-out: Activity
NCI-H322M [1] = experiment: Antiproliferative activity against human NCI-H322M cells assessed as cell growth inhibition by measuring lethal concentration incubated for 48 hrs by sulforhodamine B assay; type: functional; settings: read-out: LC50 (the source's name)
ACHN [2] = experiment: Growth inhibition against human ACHN cells incubated for 48 hrs by sulforhodamine B assay; type: functional
U-251 = experiment: Antiproliferative activity against human U-251 cells assessed as cell growth inhibition by measuring lethal concentration incubated for 48 hrs by sulforhodamine B assay; type: functional; settings: read-out: LC50 (the source's name)
In short: (§1)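 NCI-60 five-dose screen (10^-4 to 10^-8 M, 10-fold dilutions; DMSO stocks). Cells in RPMI 1640 with 5% FBS and 2 mM L-glutamine, preincubated 24 h, then exposed 48 h at 37 °C, 5% CO2. Fixed with cold TCA, stained with 0.4% SRB, absorbance read at 515 nm. Time-zero plates used as reference. LC50 taken from [(Ti-Tz)/Tz]×100 […].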

T47D [3] = experiment: Antiproliferative activity against human T47D cells assessed as cell growth at 0.0001 M incubated for 48 hrs by SRB assay relative to control; type: functional; settings: read-out: Activity
NCI-H322M [4] = experiment: Growth inhibition against human NCI-H322M cells incubated for 48 hrs by sulforhodamine B assay; type: functional
HCC 2998 = experiment: Antiproliferative activity against human HCC 2998 cells assessed as cell growth inhibition by measuring lethal concentration incubated for 48 hrs by sulforhodamine B assay; type: functional; settings: read-out: LC50 (the source's name)
COLO 205 [5] = experiment: Antiproliferative activity against human COLO 205 cells assessed as cell growth at 0.00000001 M incubated for 48 hrs by SRB assay relative to control; type: functional; settings: dose 10 nM, read-out: Activity
In short: (§2)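 NCI-60 five-dose screen over 10^-4–10^-8 M (10-fold dilutions). Cells grown in RPMI 1640 with 5% FBS and 2 mM L-glutamine, seeded at 5,000–40,000 cells/well and preincubated 24 h. Drug from DMSO stock, 48 h at 37 °C, 5% CO2. Adherent cells TCA-fixed and stained with 0.4% SRB; A515 read. Percent growth = (Ti−Tz)/(C−Tz)×100, or (Ti−Tz)/Tz×100 when Ti<Tz.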

T47D [6] = experiment: Growth inhibition against human T47D cells incubated for 48 hrs by sulforhodamine B assay; type: functional
LOX IMVI [7] = experiment: Antiproliferative activity against human LOX IMVI cells assessed as cell growth at 0.000001 M incubated for 48 hrs by SRB assay relative to control; type: functional; settings: read-out: Activity
CCRF-CEM = experiment: Antiproliferative activity against human CCRF-CEM cells assessed as cell growth at 0.00000001 M incubated for 48 hrs by SRB assay relative to control; type: functional; settings: dose 10 nM, read-out: Activity; in short: as §2
786-0 = experiment: Antiproliferative activity against human 786-0 cells assessed as cell growth at 0.00000001 M incubated for 48 hrs by SRB assay relative to control; type: functional; settings: dose 10 nM, read-out: Activity; in short: as §2
HL-60 [8] = experiment: Antiproliferative activity against human HL-60 cells assessed as cell growth at 0.00001 M incubated for 48 hrs by SRB assay relative to control; type: functional; settings: read-out: Activity
In short: (§3)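 NCI-60 five-dose screen (10^-4 to 10^-8 M). Cells grown in RPMI 1640 with 5% FBS and 2 mM L-glutamine, plated at 5,000-40,000 cells/well and preincubated 24 h. Drug given from DMSO stock, then 48 h at 37 °C, 5% CO2. For adherent lines, cells fixed with cold TCA, SRB-stained and read at 515 nm. Percent growth taken against time-zero and untreated control.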

LOX IMVI [9] = experiment: Antiproliferative activity against human LOX IMVI cells assessed as cell growth at 0.0000001 M incubated for 48 hrs by SRB assay relative to control; type: functional; settings: dose 100 nM, read-out: Activity
CAKI-1 = experiment: Antiproliferative activity against human CAKI-1 cells assessed as cell growth at 0.00000001 M incubated for 48 hrs by SRB assay relative to control; type: functional; settings: dose 10 nM, read-out: Activity; in short: as §2
HCT-116 = experiment: Growth inhibition against human HCT-116 cells incubated for 48 hrs by sulforhodamine B assay; type: functional
T47D [10] = experiment: Antiproliferative activity against human T47D cells assessed as cell growth at 0.0000001 M incubated for 48 hrs by SRB assay relative to control; type: functional; settings: dose 100 nM, read-out: Activity
Calf thymus DNA = experiment: Binding affinity to calf thymus DNA assessed as DNA intercalation by measuring Stem-Volmer quenching constant at temperature of 298 K by fluorescence spectroscopic method; type: nucleic-acid assay; settings: Bos taurus
MDA-MB-231 = experiment: Antiproliferative activity against human MDA-MB-231 cells assessed as cell growth at 0.00001 M incubated for 48 hrs by SRB assay relative to control; type: functional; settings: read-out: Activity
COLO 205 [11] = experiment: Antiproliferative activity against human COLO 205 cells assessed as cell growth at 0.00001 M incubated for 48 hrs by SRB assay relative to control; type: functional; settings: read-out: Activity; in short: as §2
KM12 = experiment: Antiproliferative activity against human KM12 cells assessed as cell growth at 0.00001 M incubated for 48 hrs by SRB assay relative to control; type: functional; settings: read-out: Activity
MCF7 = experiment: Antiproliferative activity against human MCF7 cells assessed as cell growth inhibition by measuring lethal concentration incubated for 48 hrs by sulforhodamine B assay; type: functional; settings: read-out: LC50 (the source's name)
NCI/ADR-RES = experiment: Growth inhibition against human NCI/ADR-RES cells incubated for 48 hrs by sulforhodamine B assay; type: functional
ACHN [12] = experiment: Antiproliferative activity against human ACHN cells assessed as cell growth at 0.00001 M incubated for 48 hrs by SRB assay relative to control; type: functional; settings: read-out: Activity; in short: as §2
OVCAR-8 = experiment: Growth inhibition against human OVCAR-8 cells assessed as total growth inhibitory concentration incubated for 48 hrs by sulforhodamine B assay; type: functional
HEK293 = experiment: Cytotoxicity against human HEK293 cells assessed as reduction in cell viability at 0.000001 M incubated for 48 hrs by MTT colorimetric assay relative to control; type: toxicity, cell-based; settings: hek293, 48 h, 1 µM
COLO 205 [13] = experiment: Antiproliferative activity against human COLO 205 cells assessed as cell growth at 0.000001 M incubated for 48 hrs by SRB assay relative to control; type: functional; settings: read-out: Activity; in short: as §2
HL-60 [14] = experiment: Antiproliferative activity against human HL-60 cells assessed as cell growth at 0.0000001 M incubated for 48 hrs by SRB assay relative to control; type: functional; settings: dose 100 nM, read-out: Activity; in short: as §3
SR = experiment: Antiproliferative activity against human SR cells assessed as cell growth inhibition by measuring lethal concentration incubated for 48 hrs by sulforhodamine B assay; type: functional; settings: read-out: LC50 (the source's name); in short: as §1
SK-MEL-2 = experiment: Antiproliferative activity against human SK-MEL-2 cells assessed as cell growth inhibition by measuring lethal concentration incubated for 48 hrs by sulforhodamine B assay; type: functional; settings: read-out: LC50 (the source's name)
SNB-75 = experiment: Antiproliferative activity against human SNB-75 cells assessed as cell growth at 0.000001 M incubated for 48 hrs by SRB assay relative to control; type: functional; settings: read-out: Activity

Row | Compound | growth at 1 µM (PC-3) | growth at 1 µM (UO-31) | growth at 0.1 µM (MDA-MB-435) | CC50 (NCI-H322M [1]) | GI50 (ACHN [2]) | CC50 (U-251) | growth at 100 µM (T47D [3]) | GI50 (NCI-H322M [4]) | CC50 (HCC 2998) | growth at 0.01 µM (COLO 205 [5]) | GI50 (T47D [6]) | growth at 1 µM (LOX IMVI [7]) | growth at 0.01 µM (CCRF-CEM) | growth at 0.01 µM (786-0) | growth at 10 µM (HL-60 [8]) | growth at 0.1 µM (LOX IMVI [9]) | growth at 0.01 µM (CAKI-1) | GI50 (HCT-116) | growth at 0.1 µM (T47D [10]) | KSV (Calf thymus DNA) | further results
1 | COc1ccc(-c2cn3ccnc3c(-c3ccc4ncn(C5CCCCC5)c4c3)n2)cc1 | 37% | 55% | 92% | > 100 µM | 0.692 µM | > 100 µM | -21% | > 100 µM | > 100 µM | 96% | 0.76 µM | 44% | 106% | 87% | -22% | 92% | 88% | 0.399 µM | 86% | 4.65 10^4/M | growth at 10 µM (MDA-MB-231): 12%; growth at 10 µM (COLO 205 [11]): 1%; growth at 10 µM (KM12): 5%; CC50 (MCF7): > 100 µM; GI50 (NCI/ADR-RES): 0.618 µM; growth at 10 µM (ACHN [12]): 13%; TGI (OVCAR-8): > 100 µM; Activity (HEK293): 15.07%; growth at 1 µM (COLO 205 [13]): 76%; growth at 0.1 µM (HL-60 [14]): 95%; CC50 (SR): > 100 µM; CC50 (SK-MEL-2): > 100 µM; growth at 1 µM (SNB-75): 45%
2 | c1ccc(Cn2cnc3ccc(-c4nc(-c5ccc6c(c5)ncn6C5CCCCC5)cn5ccnc45)cc32)cc1 | 75% | 78% | 98% | > 100 µM | 3.08 µM | > 100 µM | 9% | 3.05 µM | 6.12 µM | 95% | 1.49 µM | 88% | 100% | 86% | -24% | 94% | 87% | 1.07 µM | 95% | 1.19 10^4/M | growth at 10 µM (MDA-MB-231): -63%; growth at 10 µM (COLO 205 [11]): -61%; growth at 10 µM (KM12): -41%; CC50 (MCF7): > 100 µM; GI50 (NCI/ADR-RES): 1.98 µM; growth at 10 µM (ACHN [12]): 11%; TGI (OVCAR-8): 6.54 µM; Activity (HEK293): 14.11%; growth at 1 µM (COLO 205 [13]): 92%; growth at 0.1 µM (HL-60 [14]): 113%; CC50 (SR): > 100 µM; CC50 (SK-MEL-2): > 100 µM; growth at 1 µM (SNB-75): 60%

From ChEMBL document CHEMBL5247578, “Effective synthesis of benzimidazoles-imidazo[1,2-a]pyrazine conjugates: A comparative study of mono-and bis-benzimidazoles for antitumor activity” (Eur J Med Chem, 2019)
